The results in this text go back to ChEMBL document CHEMBL3286298 (Eur J Med Chem, 2014).

Data set [1] has as its system Brain. Briefly: Metabolic stability in mouse brain assessed as first order rate constant of disappearance of drug by HPLC analysis. The format is ADME, tissue-based. An outline of the steps: (§1)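 Incubation in mouse plasma extract or brain homogenate at 37 °C; remaining compound measured by HPLC (UV 219 nm). Pseudo-first-order Kdisapp from linear regression of ln peak area against time in minutes; half-life derived from it.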

Data set [2] deals with Brain. Briefly: Drug uptake in Kunming mouse brain […] iv ibuprofen administered as single dose by HPLC analysis relative to ibuprofen. The format is ADME, organism-based. The note with it: in vivo.
Data set [3] concerns Brain. The experiment in a line: Drug uptake in Kunming mouse brain assessed as concentration efficiency […] iv ibuprofen administered as single dose by HPLC analysis relative to ibuprofen. The data set is classed as ADME, organism-based. The note with it: in vivo.
The nature of data set [4]: Chemical stability of compound in phosphate buffer assessed as half life at pH 7.88 by HPLC analysis. The format is physicochemical. An outline of the steps:
(§2)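 Methanol solution of compound mixed into 4 ml phosphate buffer (pH 2.21, 5.86, 7.33 or 7.88), held at 37 °C; samples taken at 0, 1, 3, 6, 12, 24 h and analysed by reverse-phase HPLC (methanol/water 70:30, pH 2.86, UV 219 nm). Pseudo-first-order Kdisapp from linear regression of ln peak area against time in hours; t1/2 derived from it.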

The nature of data set [5]: Metabolic stability in mouse plasma assessed as compound half life by HPLC analysis. The data set is classed as ADME, cell-free. An outline of the steps:
as §1

Data set [6] in a line: Chemical stability of compound in phosphate buffer assessed as first order rate constant of disappearance of drug at pH 7.88 by HPLC analysis. The data set is classed as physicochemical. An outline of the steps: as §2
Data set [7] in a line: Metabolic stability in mouse plasma assessed as first order rate constant of disappearance of drug by HPLC analysis. The data set is classed as ADME, cell-free. An outline of the steps: as §1
Data set [8] is described as follows: Chemical stability of compound in phosphate buffer assessed as half life at pH 2.21 by HPLC analysis. The format is physicochemical. An outline of the steps:
as §2

A short description of data set [9]: Chemical stability of compound in phosphate buffer assessed as half life at pH 7.33 by HPLC analysis. The data set is classed as physicochemical. The essentials:
as §2

Data set [10] is described as follows: Chemical stability of compound in phosphate buffer assessed as first order rate constant of disappearance of drug at pH 2.21 by HPLC analysis. The format is physicochemical. The essentials:
as §2

A short description of data set [11]: Chemical stability of compound in phosphate buffer assessed as half life at pH 5.86 by HPLC analysis. The data set is classed as physicochemical. The essentials:
as §2

Data set [12] is described as follows: Metabolic stability in mouse brain assessed as compound half life by HPLC analysis. The format is ADME, tissue-based. The essentials:
as §1

Data set [13] relates to Brain. The experiment in a line: AUC (0 to t) in Kunming mouse brain […] iv ibuprofen administered as single dose by HPLC analysis. The format is ADME, organism-based. The note with it: in vivo.
Data set [14] in a line: Chemical stability of compound in phosphate buffer assessed as first order rate constant of disappearance of drug at pH 5.86 by HPLC analysis. The format is physicochemical. An outline of the steps:
as §2

Data set [15] can be described thus: Chemical stability of compound in phosphate buffer assessed as first order rate constant of disappearance of drug at pH 7.33 by HPLC analysis. The data set is classed as physicochemical. An outline of the steps:
as §2

Data set [16] deals with Brain. The experiment in a line: AUC (0 to t) in Kunming mouse brain at 48 mmol/g, iv administered as single dose by HPLC analysis. The note with it: in vivo. The format is ADME, organism-based.
Data set [17] in a line: Mean residence time in Kunming mouse blood at 48 mmol/g, iv administered as single dose by HPLC analysis. The format is ADME, organism-based.
Data set [18] is described as follows: Cmax in Kunming mouse blood at 48 mmol/g, iv administered as single dose by HPLC analysis. The format is ADME, organism-based. Details: dose 48 mmol/g, route intravenous.
A short description of data set [19]: Tmax in Kunming mouse blood at 48 mmol/g, iv administered as single dose by HPLC analysis. The data set is classed as ADME, organism-based.
Data set [20] in a line: Cmax in Kunming mouse brain at 48 mmol/g, iv administered as single dose by HPLC analysis. Details: dose 48 mmol/g, route intravenous. The data set is classed as ADME, organism-based.
Data set [21] in a line: Tmax in Kunming mouse brain at 48 mmol/g, iv administered as single dose by HPLC analysis. The data set is classed as ADME, organism-based.
Data set [22] can be described thus: AUC (0 to t) in Kunming mouse blood at 48 mmol/g, iv administered as single dose by HPLC analysis. The format is ADME, organism-based.

With `CC(C)Cc1ccc(C(C)C(=O)OC(CO)C2OC(=O)C(O)=C2O)cc1` (configuration not stated), the K in the data set on Brain [1] is 4.16 ×10⁻² /min; in [6], 7.15 ×10⁻² /hr; in data set [10] it was 1.61 ×10⁻² /hr; in data set [14], 3.36 ×10⁻² /hr; in data set [15], 4.3 ×10⁻² /hr. For the same compound, the Ratio with Brain [2] is given as 2.254; in the data set with Brain [3] it was 4.194. The half-life in data set [4] was 9.7 h; in [5], 0.857 h; in data set [8], 43 h; in [9], 16.1 h; in data set [11], 20.6 h; in data set [12], 0.278 h. In addition, the k el in [7] was 0.000225 s⁻¹. In the data set on Brain [13], this compound yielded an AUCt of 4183.3895 µg·min/g.
`CC(C)Cc1ccc(C(C)C(=O)OCC(O)C2OC(=O)C(O)=C2O)cc1` (configuration not stated): the K in the data set with Brain [1] came out at 3.46 ×10⁻² /min; in [6], 8.42 ×10⁻² /hr; in [10], 1.73 ×10⁻² /hr; in [14], 3.76 ×10⁻² /hr; in [15], 4.67 ×10⁻² /hr. In addition, the Ratio in the data set on Brain [2] stood at 2.03; in the data set with Brain [3] it was 2.619. The half-life in [4] was 8.2 h; in [5] it was 0.777 h; in data set [8], 40.1 h; in data set [9] it was 14.8 h; in data set [11], 18.4 h; in data set [12], 0.335 h. For the same compound, in data set [7], the k el was 0.000248 s⁻¹. In addition, in the data set on Brain [13], the AUCt was determined as 3767.9842 µg·min/g.
As to `CC(C)Cc1ccc(C(C)C(=O)O)cc1` (configuration not stated) [IBUPROFEN], the AUCt in the data set with Brain [16] was 1856.215 µg·min/g. Also, the MRT in data set [17] is 78.9 h. Moreover, the maximum concentration (Cmax) was 28400 ng/mL in data set [18] and 10700 ng/g in [20]. Also, the Tmax is 6.67 min in [19] and 0.417 h in data set [21]. The compound also had an AUC(0-t) in data set [22] of 56800 ng·h/mL.
Turning to `CC(C)Cc1ccc(C(C)C(=O)OCC(OC(=O)C(C)c2ccc(CC(C)C)cc2)C2OC(=O)C(O)=C2O)cc1` (configuration not stated), the K with Brain [1] worked out at 2.48 ×10⁻² /min; in [6] it was 8.65 ×10⁻² /hr; in data set [10], 1.76 ×10⁻² /hr; in [14], 3.66 ×10⁻² /hr; in data set [15] it was 5.58 ×10⁻² /hr. For the same compound, the Ratio is on record as 3.516 in the data set on Brain [2] and 4.965 in the data set on Brain [3]. In addition, the half-life in data set [4] was 8.1 h; in data set [5] it was 0.737 h; in data set [8], 39.5 h; in [9] it was 12.4 h; in data set [11] it was 18.9 h; in data set [12], 0.465 h. Besides, the k el in data set [7] was 0.000262 s⁻¹. The same compound had an AUCt with Brain [13] of 6526.7422 µg·min/g.
On to `C/C(=C(\CCOC(=O)C(C)c1ccc(CC(C)C)cc1)SSCc1ccccc1)N(C=O)CC(=O)OCC(OC(=O)C(C)c1ccc(CC(C)C)cc1)C1OC(=O)C(O)=C1O` (configuration not stated), for which the K with Brain [1] is on record as 5.46 ×10⁻² /min; in data set [6] it was 6.87 ×10⁻² /hr; in data set [10], 1.29 ×10⁻² /hr; in data set [14], 2.89 ×10⁻² /hr; in [15], 4.27 ×10⁻² /hr. The Ratio is given as 4.072 in the data set on Brain [2] and 7.461 with Brain [3]. Besides, the half-life in data set [4] was 10.1 h; in [5], 0.463 h; in [8], 53.9 h; in [9], 16.2 h; in data set [11] it was 23.9 h; in data set [12], 0.212 h. For the same compound, the k el in data set [7] is 0.000307 s⁻¹. In addition, in the data set with Brain [13], the AUCt came out at 7557.692 µg·min/g.

For orientation: half-life means the time in which the quantity being followed falls by half. A word on the MRT: it is a mean duration of stay, worked out from the concentration-time curve. As usually defined, the Cmax is the peak of the concentration-time curve. As usually defined, the Tmax is the time at which the peak concentration occurs. For orientation: AUC(0-t) means exposure summed from dosing to a finite time, without extrapolation to infinity.
